Reference: ChEMBL document CHEMBL4765242, “Novel Triapine Derivative Induces Copper-Dependent Cell Death in Hematopoietic Cancers” (J Med Chem, 2019)
Activity calls are given as the source filed them. No cut-off for these calls is given here.

Legend:
[1] = Metal chelating activity assessed as copper chelation by UV-Visible spectrophotometry
[2] = Half life in mouse liver microsomes at 10 uM preincubated for 5 mins followed by NADPH addition and measured up to 45 mins by LC/MS analysis; assay type: ADME, Microsome; details: time <=50 min
[3] = test system: MV4-11; experiment: Induction of apoptosis in human MV4-11 cells assessed as necrotic cells incubated for 24 hrs by Annexin-V/FITC and propidium iodide staining based flow cytometry (reference value: 0.72 %); assay type: functional
Summary of the method: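 Cells exposed to compound for 24 h with or without Cu2+, then Annexin V-FITC/propidium iodide double staining and flow cytometry.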

[4] = test system: MV4-11; experiment: Potentiation of copper-induced apoptosis in human MV4-11 cells assessed as late apoptotic cells incubated for 24 hrs in presence of copper by Annexin-V/FITC and propidium iodide staining based flow cytometry (reference value: 9.95 %); assay type: functional
[5] = test system: REH; experiment: Potency index, ratio of triapine IC50 to test compound IC50 for human REH cells assessed as reduction in cell viability incubated for 48 hrs by cell-titer-Glo luminescent cell viability assay; assay type: functional
Summary of the method: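 Cells were exposed to increasing concentrations of triapine or of the test compound in parallel. Viability was read by CellTiter-Glo luminescence 48 h after treatment, relative to vehicle-treated cells. IC50 was fitted by non-linear regression to a standard sigmoidal dose-response model, and the index was taken from the two IC50s.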

- Activity [1]: Active
- half-life at 10 µM [2]: 1.31 h
SMILES: COc1cc2nc(N/N=C3\CCCc4cccnc43)sc2cc1OC
- Activity [3]: 5.86%
- Activity [4]: 80.5%
- Ratio IC50 [5]: 10
